Active and inactive are the calls of the source. No cut-off for these calls is given here.
Key:
Ebolavirus [1] = assay: Antiviral activity against Ebolavirus H. sapiens-wt/1995/Kikwit-9510621 infected in human HeLa cells assessed as inhibition of viral infection pretreated for 2 hrs followed by viral infection and measured after 48 hrs by EboV GP immunostaining based high content imaging analysis; assay type: functional, organism-based
[2] = Cytotoxicity against human HeLa cells after 2 hrs by high content imaging analysis; assay type: cell-based
[3] = Selectivity index, ratio of CC50 for human HeLa cells to EC50 for Ebolavirus H. sapiens-wt/1995/Kikwit-9510621 infected in human HeLa cells; assay type: toxicity, cell-based; details: read-out: Ratio CC50/EC50
HeLa [4] = assay: Induction of lysosomotropism in human HeLa cells infected with Ebolavirus assessed as expansion of acid compartments at 0.01 uM for 2 hrs by acridine orange staining based assay; assay type: functional, cell-based
In short: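 HeLa cells pretreated 2 h, then acridine orange for 30 min, washed and imaged. Total intensity and average area of acridine orange fluorescence quantified by high-content imaging. Mean ± SD of 8 wells, about 3000 cells each, three independent experiments.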

HeLa [5] = assay: Induction of lysosomotropism in human HeLa cells infected with Ebolavirus assessed as increase in fluorescence intensity of acid compartments at 0.01 uM for 1 hr by Lysosensor DND189 staining based assay; assay type: functional, cell-based
In short: (§1)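 HeLa cells were pretreated 1 h with compound (Bafilomycin A1 at 0.01 μM as acidification control), then stained with LysoSensor DND 189 for 10 min and washed. Live imaging at Ex/Em 443/505 nm. Fluorescence intensity per area was quantified by image analysis. Eight wells per point, about 3000 cells/well, mean ± SD, three independent experiments.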

[6] = target: Cathepsin B (Homo sapiens) (UniProt P07858); assay: Inhibition of cathepsin B activity in human HeLa cells at 0.01 uM after 12 hrs by magic red substrate based fluorescence assay; assay type: cell-based
In short: (§2)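 HeLa cells were exposed to compound for 12 h, then given the Magic Red cathepsin B peptide reporter, washed, and imaged at Ex/Em 590/630. Total intensity and average area of red fluorescence were scored by high-content analysis. Eight wells per point, about 3000 cells/well, mean ± SD, three independent experiments.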

Ebolavirus [7] = assay: Antiviral activity against Ebolavirus; assay type: functional, organism-based; details: Orthoebolavirus
Ebolavirus [8] = assay: Antiviral activity against Ebolavirus infected in mouse assessed as protection against viral infection at 30 mg/kg/day relative to control; assay type: functional
Ebolavirus [9] = assay: Antiviral activity against Ebolavirus infected in mouse assessed as protection against viral infection at 60 mg/kg/day relative to control; assay type: functional
Ebolavirus [10] = assay: Antiviral activity against Ebolavirus infected in monkey assessed as protection against viral infection at 3.3 mg/kg/day relative to control; assay type: functional
[11] = target: Cathepsin B (Homo sapiens) (UniProt P07858); assay: Inhibition of cathepsin B activity in human HeLa cells at 10 uM after 12 hrs by magic red substrate based fluorescence assay; assay type: cell-based; in short: as §2
Zaire ebolavirus [12] = assay: Antiviral activity against VSV pseudotyped Ebolavirus Mayinga expressing GFP infected in human HeLa cells assessed as inhibition of viral infection at 10 uM pre-incubated for 2 hrs followed by viral infection and measured after 8 hrs by cell mask deep red staining based assay; assay type: functional, organism-based; details: 1976
In short: (§3)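 HeLa cells pretreated 2 h with compound, then infected with rVSV-EBOV-GP-GFP (8 h) or VSV-GFP (6 h), and stained with Cell Mask Deep Red. Relative inhibition = 1 minus (% GFP-expressing cells normalised to mock). Mean ± SD of three replicates, representative of three independent experiments.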

HeLa [13] = assay: Induction of lysosomotropism in human HeLa cells infected with Ebolavirus assessed as increase in fluorescence intensity of acid compartments at 10 uM for 1 hr by Lysosensor DND189 staining based assay; assay type: functional, cell-based; in short: as §1
HeLa [14] = assay: Induction of lysosomotropism in human HeLa cells infected with Ebolavirus assessed as increase in lysosome concentration in juxtanuclear region at 10 uM for 2 hrs by acridine orange staining based assay; assay type: functional, cell-based
In short: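 HeLa cells were pretreated with compound for 2 h, then given acridine orange for 30 min and washed. Red AO fluorescence in acidic compartments was imaged, and total intensity and average area were scored by high-content imaging. Eight wells per point, about 3000 cells/well, mean ± SD, representative of three independent experiments.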

Cytochrome P450 2D6 = Cytochrome P450 2D6 (Homo sapiens, UniProt P10635); assay: Inhibition of CYP2D6 (unknown origin) using 3-(2-(N, N-Diethyl-N-methylamino)ethyl)-7-Methoxy-4-Methylcoumarin as substrate; assay type: ADME; details: read-out: INH
In short: (§4)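 CYP IC50 was taken from the net fluorescent signal after incubation at 37 °C for a set time with active cytochrome P450 enzyme and a fluorescent probe substrate.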

[15] = Half life in human liver microsomes; assay type: ADME, Microsome
In short: (§5)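 Substrate depletion with mouse or human liver microsomes, 1 h at 37 °C. Clearance (μL/min/mg) and half-life derived.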

[16] = Half life in mouse liver microsomes; assay type: ADME, Microsome; in short: as §5
[17] = Solubility of the compound in deionized water; assay type: physicochemical
[18] = Clearance in mouse liver microsomes after 1 hr; assay type: ADME, Microsome; details: read-out: CLH; in short: as §5
[19] = Clearance in human liver microsomes after 1 hr; assay type: ADME, Microsome; details: read-out: CLH; in short: as §5
[20] = Stability in plasma (unknown origin) after 1 hr at 37 degC; assay type: ADME, cell-free; details: read-out: Stability
In short: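 Compound was incubated in plasma for 1 h at 37 °C, and the percent remaining was reported.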

Cytochrome P450 3A4 [21] = target: T1, Cytochrome P450 3A4 (Homo sapiens, UniProt P08684); assay: Inhibition of CYP3A4 (unknown origin) using 7-benzyloxy-4-trifluoromethylcoumarin as substrate; assay type: ADME; in short: as §4
[22] = Solubility of the compound in pH 7.4 buffer by laser nephelometric method; assay type: physicochemical
In short: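 Solubility at pH 7.4 was measured by laser nephelometry (light scattering), in triplicate.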

Cytochrome P450 2C19 = Cytochrome P450 2C19 (Homo sapiens, UniProt P33261); assay: Inhibition of CYP2C19 (unknown origin) using CEC as substrate; assay type: ADME; in short: as §4
Cytochrome P450 3A4 [23] = target: T1, Cytochrome P450 3A4; assay: Inhibition of CYP3A4 (unknown origin) using dibenzylfluorescein as substrate; assay type: ADME; in short: as §4
Cytochrome P450 3A4 [24] = target: T1, Cytochrome P450 3A4; assay: Inhibition of CYP3A4 (unknown origin) using 7-benzyloxyquinoline as substrate; assay type: ADME; in short: as §4
Zaire ebolavirus [25] = assay: Antiviral activity against Ebolavirus Mayinga infected in Balb/c mouse assessed as protection against viral infection by measuring host survival at 10 mg/kg, ip administered 2 hrs prior to viral infection daily for 6 days and measured for 14 days relative to control; assay type: functional, 1976
[26] = tested on: Vesicular stomatitis virus; assay: Antiviral activity against VSV expressing GFP infected in human HeLa cells assessed as inhibition of viral infection at 0.1 uM pre-incubated for 2 hrs followed by viral infection and measured after 6 hrs by cell mask deep red staining based assay; assay type: functional, organism-based; in short: as §3
[27] = tested on: Vesicular stomatitis virus; assay: Antiviral activity against VSV expressing GFP infected in human HeLa cells assessed as inhibition of viral infection at 2 uM pre-incubated for 2 hrs followed by viral infection and measured after 6 hrs by cell mask deep red staining based assay; assay type: functional, organism-based; in short: as §3
[28] = tested on: Vesicular stomatitis virus; assay: Antiviral activity against VSV expressing GFP infected in human HeLa cells assessed as inhibition of viral infection at 50 uM pre-incubated for 2 hrs followed by viral infection and measured after 6 hrs by cell mask deep red staining based assay; assay type: functional, organism-based; in short: as §3
Zaire ebolavirus [29] = assay: Antiviral activity against VSV pseudotyped Ebolavirus Mayinga expressing GFP infected in human HeLa cells assessed as inhibition of viral infection up to 50 uM pre-incubated for 2 hrs followed by viral infection and measured after 8 hrs by high content imaging analysis; assay type: functional, organism-based; details: 1976; in short: as §3
Zaire ebolavirus [30] = assay: Antiviral activity against VSV pseudotyped Ebolavirus Mayinga expressing GFP infected in human HeLa cells assessed as inhibition of viral infection at 2 uM pre-incubated for 2 hrs followed by viral infection and measured after 8 hrs by cell mask deep red staining based assay; assay type: functional, organism-based; details: 1976; in short: as §3
[31] = Orthoebolavirus, H. sapiens-wt/1995/Kikwit-9510621, HeLa
[32] = Orthoebolavirus, H. sapiens-wt/1995/Kikwit-9510621, HeLa, read-out: EC50

T1 sequence (P08684 whole entry): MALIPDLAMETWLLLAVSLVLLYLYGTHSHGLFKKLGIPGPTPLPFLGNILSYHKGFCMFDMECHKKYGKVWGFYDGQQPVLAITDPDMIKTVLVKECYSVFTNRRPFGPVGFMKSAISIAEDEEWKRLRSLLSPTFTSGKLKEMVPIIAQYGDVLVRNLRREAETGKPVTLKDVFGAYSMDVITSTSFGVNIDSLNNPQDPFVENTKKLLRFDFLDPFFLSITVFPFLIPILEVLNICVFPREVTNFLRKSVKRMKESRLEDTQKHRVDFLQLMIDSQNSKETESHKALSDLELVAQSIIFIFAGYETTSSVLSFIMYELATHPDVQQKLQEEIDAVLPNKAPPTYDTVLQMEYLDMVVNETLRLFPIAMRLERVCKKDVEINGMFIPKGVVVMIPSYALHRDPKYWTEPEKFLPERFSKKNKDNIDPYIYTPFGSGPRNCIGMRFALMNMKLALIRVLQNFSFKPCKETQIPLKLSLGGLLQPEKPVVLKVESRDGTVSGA
Cytochrome P450 2C19, sequence (P33261 whole entry): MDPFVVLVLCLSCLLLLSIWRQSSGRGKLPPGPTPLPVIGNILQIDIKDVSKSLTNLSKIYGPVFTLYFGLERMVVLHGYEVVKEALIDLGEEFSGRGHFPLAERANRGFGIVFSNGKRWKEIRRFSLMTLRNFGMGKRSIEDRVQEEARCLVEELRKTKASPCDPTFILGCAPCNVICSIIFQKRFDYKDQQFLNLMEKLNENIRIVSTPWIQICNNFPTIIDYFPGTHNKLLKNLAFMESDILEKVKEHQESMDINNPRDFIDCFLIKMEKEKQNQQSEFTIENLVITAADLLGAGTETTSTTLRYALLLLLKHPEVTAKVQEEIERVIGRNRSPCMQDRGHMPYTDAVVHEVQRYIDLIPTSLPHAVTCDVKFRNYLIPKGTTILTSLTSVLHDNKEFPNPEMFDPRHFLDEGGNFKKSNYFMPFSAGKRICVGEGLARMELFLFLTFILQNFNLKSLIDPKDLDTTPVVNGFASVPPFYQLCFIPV
Cytochrome P450 2D6, sequence (P10635 whole entry): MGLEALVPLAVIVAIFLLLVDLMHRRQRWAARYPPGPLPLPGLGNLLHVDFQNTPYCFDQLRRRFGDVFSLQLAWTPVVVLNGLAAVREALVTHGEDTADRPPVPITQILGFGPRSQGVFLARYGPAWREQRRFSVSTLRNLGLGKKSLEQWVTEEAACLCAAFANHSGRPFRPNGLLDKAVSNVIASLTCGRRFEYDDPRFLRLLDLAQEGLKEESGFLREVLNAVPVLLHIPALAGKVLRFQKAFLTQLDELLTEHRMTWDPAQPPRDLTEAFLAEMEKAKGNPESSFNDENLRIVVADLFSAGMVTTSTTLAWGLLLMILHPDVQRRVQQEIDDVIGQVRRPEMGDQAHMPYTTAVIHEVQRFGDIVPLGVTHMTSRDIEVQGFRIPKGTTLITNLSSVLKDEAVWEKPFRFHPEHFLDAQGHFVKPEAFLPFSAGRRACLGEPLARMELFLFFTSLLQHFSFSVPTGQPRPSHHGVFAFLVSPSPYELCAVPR

## NCCCNc1ccnc2c1ccc1c2ccc2c(NCCCN)ccnc21
Ebolavirus [1]; [31]
  EC90: 20.5 µM
Ebolavirus [1]; [32]
  EC50: 10 µM
[2]
  CC50 at 2 h: > 10 µM
[3]
  selectivity ratio: > 1

## CO/C1=C\C(C)=C\[C@@H](C)[C@@H](O)[C@@H](C)C/C(C)=C/C=C/[C@H](OC)[C@@H]([C@@H](C)[C@@H](O)[C@H](C)[C@@]2(O)C[C@@H](O)[C@H](C)[C@@H](C(C)C)O2)OC1=O
HeLa [4]
  Activity: inactive
HeLa [5]
  Activity: Active
[6]
  inhibition: Active

## CCN(CC)CCCNc1ccnc2cccnc12
Ebolavirus [1]; [32]
  EC50: 10 µM

## c1cnc2c(NCCCN3CCOCC3)ccnc2c1
Ebolavirus [1]
  EC50: Not Active

## NC(=O)c1nc(F)cnc1O
Ebolavirus [7]
  EC50: 67 µM
Ebolavirus [8]
  Activity: 100%

## CN(C)CCOc1ccc(/C(=C(/CCCl)c2ccccc2)c2ccccc2)cc1 [TOREMIFENE]
Ebolavirus [7]
  EC50: 0.97 to 1.73 µM
Ebolavirus [9]
  Activity: 50%

## OC(CNc1ccnc2c1ccc1c2ccc2c(NCCN3CCOCC3)ccnc21)CN1CCOCC1 (stereo unspecified)
Ebolavirus [1]; [31]
  EC90: 3.5 µM
Ebolavirus [1]; [32]
  EC50: 0.6 µM
[2]
  CC50 at 2 h: > 10 µM
[3]
  selectivity ratio: > 16.7

## CN(C)CCOCCNc1ccnc2c1ccc1c2ccc2c(NCCOCCN(C)C)ccnc21
Ebolavirus [1]; [31]
  EC90: 6.74 µM
Ebolavirus [1]; [32]
  EC50: 3.53 µM
[2]
  CC50 at 2 h: 7 µM
[3]
  selectivity ratio: 2

## CCC(CC)COC(=O)[C@H](C)N[P@](=O)(OC[C@H]1O[C@@](C#N)(c2ccc3c(N)ncnn23)[C@H](O)[C@@H]1O)Oc1ccccc1
Ebolavirus [10]
  Activity: 100%
Ebolavirus [7]
  EC50: 0.06 to 0.14 µM

## CCN(CC)Cc1cc(Nc2ccnc3cc(Cl)ccc23)ccc1O
[11]
  inhibition: inactive
Zaire ebolavirus [12]
  Activity: Active
HeLa [13]
  Activity: inactive
HeLa [14]
  Activity: Active

## c1cc(NCCCN2CCOCC2)c2nccc(NCCCN3CCOCC3)c2n1
Ebolavirus [1]; [32]
  EC50: 10 µM

## CCN(CC)CCCNc1ccnc2c(NCCCN(CC)CC)ccnc12
Ebolavirus [1]; [31]
  EC90: 37.4 µM
Ebolavirus [1]; [32]
  EC50: 4.82 µM
Cytochrome P450 2D6
  IC50: > 10 µM
[15]
  half-life: > 1 h
[16]
  half-life: > 1 h
[17]
  solubility: ≥ 25 mg/mL
[18]
  microsomal CLint: < 23 µL/min/mg
[19]
  microsomal CLint: < 23 µL/min/mg
[20]
  remaining at 1 h: > 85%
[2]
  CC50 at 2 h: > 10 µM
Cytochrome P450 3A4 [21]
  INH: > 10 µM
[22]
  solubility kinetic: > 0.05 mg/mL
Cytochrome P450 2C19
  INH: > 10 µM
Cytochrome P450 3A4 [23]
  INH: > 10 µM
Cytochrome P450 3A4 [24]
  INH: > 10 µM
[3]
  selectivity ratio: > 2

## CCN(CC)CCCC(C)Nc1ccnc2c(NC(C)CCCN(CC)CC)ccnc12 (stereo unspecified)
Ebolavirus [1]; [31]
  EC90: 4.73 µM
Ebolavirus [1]; [32]
  EC50: 0.78 µM
Zaire ebolavirus [25]
  Activity: 40%
Cytochrome P450 2D6
  IC50: 8 µM
[26]
  Activity: inactive
[27]
  Activity: inactive
[15]
  half-life: > 1 h
[28]
  Activity: Active
Zaire ebolavirus [29]
  Activity: Active
[16]
  half-life: 0.7 h
[17]
  solubility: ≥ 25 mg/mL
[18]
  microsomal CLint: 32.9 µL/min/mg
[19]
  microsomal CLint: < 23 µL/min/mg
[20]
  remaining at 1 h: > 85%
[2]
  CC50 at 2 h: > 10 µM
Cytochrome P450 3A4 [21]
  INH: > 10 µM
[22]
  solubility kinetic: > 0.05 mg/mL
Cytochrome P450 2C19
  INH: 3.6 µM
Cytochrome P450 3A4 [23]
  INH: > 10 µM
Cytochrome P450 3A4 [24]
  INH: > 10 µM
Zaire ebolavirus [30]
  Activity: Active
[3]
  selectivity ratio: > 13

Reference: ChEMBL document CHEMBL4330057, “Second generation of diazachrysenes: Protection of Ebola virus infected mice and mechanism of action” (Eur J Med Chem, 2019)
